High-throughput results from PubChem.
SR-BI DiI-HDL act: SR-BI HDL lipid transfer activation | activation, % at 12.5 µM | hit rate 0.096% among 320,000 | CHO ldlA[mSR-BI] cells, DiI-HDL uptake fluorescence, 3 h; 100 = double the neutral-control signal | AID 504775;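 active = mean replicate activation of at least 60% and every replicate at or above 60%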;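 note: 0% = median plate neutral-control signal and 100% = twice that signal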
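Test system: SR-BI-overexpressing, LDLR-lacking CHO cells. Measured by: DiI fluorescence, bottom read. Medium: Ham's F12 with 0.5% BSA, HEPES 25 mM, pH 7.4. Timing: 3 h uptake period with compound, 37 °C.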
SR-BI DiI inh: mouse SR-BI HDL lipid transfer inhibition. hit rate 0.96% among 320,000. Q61009. AID 488896. inhibition, % at 12.5 µM. ldlA[mSR-BI] CHO cells, DiI-HDL uptake fluorescence, 3 h;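 active = mean replicate inhibition of at least 70% and a set share of replicates each scoring 70 or more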;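 note: 0% = median of neutral control wells and 100% = median of positive control wells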
Hep lipid drop: modulators of hepatic lipid droplet formation | hit rate 0.4% among 240,000 | AML12 mouse hepatocytes, oleate lipid droplets, BODIPY imaging | inhibition, % at 6.5 µM;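 active = lipid droplet intensity inhibited by at least 50%, with more than 500 cells counted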
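Assay system: AML12 mouse liver cells | Compound dosing: One dose, 6.5 µM compound | Read-out basis: Droplet intensity reduction, % inhibition | Measured by: Fluorescence imaging, 20x objective, two fields per well | Schedule: Overnight treatment with compound plus oleate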
TLR9-MyD88 block: inhibitors of human TLR9-MyD88 binding. Q9NR96+Q99836. CHO BLA complementation TLR9-MyD88, CCF4 FRET ratio. inhibition, % at 4.98 µM. hit rate 0.21% among 340,000;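 active = inhibition above the mean over all tested compounds plus 3 SD, cut at about 21% in these data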;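 note: 0% = DMSO only wells and 100% = clavulanate BLA inhibitor control wells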
TLR4-MyD88 BLA: inhibitors of human TLR4-MyD88 binding; hit rate 0.18% among 200,000; HeLa CL3-4 TLR4/MyD88 BLA complementation, FRET ratio; inhibition, % at 8.4 µM; O00206+Q99836; AID 861; in the data active = inhibition above about 25%;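 note: 0% = vehicle and 100% = reference inhibitor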
NOD2-RIPK2 inh: blocks binding of human NOD2 to RIPK2. O43353. CHO BLA complementation NOD2-RIPK2, CCF4 ratio. inhibition, % at 4.98 µM. hit rate 0.38% among 360,000; in the data active = inhibition above about 21%;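 note: 0% = vehicle only and 100% = reference blocker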
The depositor's hits bear a star; · = no result shown. An excerpt weighted towards active compounds, which were near 1.6% of everything screened.

SMILES	SR-BI DiI-HDL act	SR-BI DiI inh	Hep lipid drop	TLR9-MyD88 block	TLR4-MyD88 BLA	NOD2-RIPK2 inh
COC(=O)c1cc(OC)c(OC)cc1NC(=O)c1cccc(C)c1	-81	81*	16	3	-7	0
Cc1cccc(/C=C2\CCC(C3CCCC3)C2=O)c1 (stereo unspecified)	5	-5	2	1	-6	5
COc1ccc(-c2nc(-n3c(C)c(C(C)=O)c(C(C)=O)c3C)sc2C)cc1	-68	68	·	-4	2	-1
CCOC(=O)C1CCN(C(=O)CN(Cc2ccccc2)S(C)(=O)=O)CC1	-27	27	-4	11	0	4
COc1cccc(NC(=O)/C=C/c2ccccc2[N+](=O)[O-])c1	-18	18	9	7	-19	4
Cc1nc(NC(=O)CC(C)C)sc1-c1csc(Nc2ccc(Cl)cc2)n1	-73	73*	·	-4	1	-8
Cc1[nH]n(-c2ccccc2)c(=O)c1N=Nc1ccccc1O	-119	119*	11	6	7	5
CCCCn1c(N)c(N(CCOC)C(=O)c2cc(CC)c(C)s2)c(=O)[nH]c1=O	11	-11	·	4	·	2
COc1cc2c(cc1NC(=O)c1ccncc1)oc1ccccc12	-78	78*	·	-4	0	-4
COc1ccc(C(=O)Nc2ccc(N3CCOCC3)cc2)cc1S(=O)(=O)NC1CCCC1	-76	76*	2	13	-1	-4
Cc1cc(NC(=O)Cn2cc(C(F)(F)F)cc(Cl)c2=O)no1	-12	12	-2	-1	2	-2
Cn1c(CC(=O)Nc2ccc(F)cc2)c(Sc2ccccc2)c2ccccc21	21	-21	14	3	-1	-2
Oc1ccc2ccccc2c1N=Nc1ccccn1	-20	20	-20	-8	-7	-2
O=c1oc2c(-c3ccc([N+](=O)[O-])cc3)cc(O)cc2s1	-77	77*	0	-1	·	-14
Cc1nc(N2CCCCC2)nc(N2CCCCC2)c1C=O	-20	20	10	2	-4	2
O=C(N/N=C/c1cn(-c2ccccc2)nc1-c1cc2ccccc2o1)c1c[nH]c2ccccc12	-53	53	52*	-9	6	-1
C(=Cc1c[nH]c2ccccc12)c1nccc2ccccc12	-71	71*	·	12	·	3
CCCn1nnnc1NC(=O)c1ccc(C)cc1Cl	23	-23	·	-3	1	-10
COc1ccc(NC(=O)/C(C#N)=C\c2cc(C)n(-c3ccc(Oc4ccc([N+](=O)[O-])cn4)cc3)c2C)cc1	-75	75*	7	-1	-11	-9
COc1ccc(Cl)c(N2CCN(CCCNC(=O)Nc3ccc(C)cc3)CC2)c1	·	·	-12	4	16	-4
COc1cc(C(=O)Nc2cc(OC)c(OC)c(OC)c2)ccc1OCc1c(C)noc1C	-87	87*	·	0	·	0
COc1ccc(S(=O)(=O)N(CC(=O)NCc2ccccn2)c2ccc(Cl)cc2)cc1	·	·	0	1	·	4
CCc1nn(CCCC(=O)NCc2ccccc2Br)c(=O)c2cc3occc3n12	-29	29	-19	-4	·	-3
O=C(N/N=C/c1cc2c3c(c1O)CCCN3CCC2)c1ccccc1O	-140	140*	0	9	5	-1
CCc1ccc(N2CCN(S(=O)(=O)CC34CCC(CC3=O)C4(C)C)CC2)cc1 (stereo unspecified)	-2	2	·	-13	·	-4
CNC(=S)N/N=C/c1cn(CCOc2ccc(OC)cc2)c2ccccc12	-78	78*	-9	2	-10	-3
C=CCOC(=O)C1=C(C)NC(=S)NC1/C=C/c1ccccc1 (stereo unspecified)	-82	82*	·	-3	-18	11
COCCn1c(=O)[nH]c(=O)c2c1nc(-c1ccc(-c3ccc(Cl)cc3[N+](=O)[O-])o1)n2Cc1ccccc1	-10	10	26	-5	-8	1
COc1ccc(NC(=O)CCn2c(=O)c3cccn3c3ccccc32)c(OC)c1	-75	75*	-7	1	·	-7
